What was measured:
Assay type in all cases: cell-based
[1] = molecular target: Glutamate receptor 1 (Rattus norvegicus) (UniProt P19490); test: Negative allosteric modulation of recombinant rat GluA1 expressed in Xenopus laevis oocytes assessed as inhibition of glutamate-induced current response at 30 uM at -40 mV holding potential by two-electrode voltage clamp method relative to glutamate alone
Method in brief: (§1)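 Oocyte two-electrode voltage clamp at -40 mV holding. Test compound co-applied with agonist; response given as percent of the mean of control and recovery currents to agonist alone. Agonists: 100 µM glutamate (AMPA, kainate), 100 µM GABA (GABA receptors), 100 µM glycine (glycine receptor), 100 µM serotonin (5-HT3A), 9 µM ATP (P2X), 1 µM acetylcholine (nicotinic).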

[2] = molecular target: P2X receptor (Homo sapiens) (UniProt P51575+Q99571+Q9UBL9+O15547+P56373+Q99572+Q93086); test: Negative allosteric modulation of human P2X expressed in Xenopus laevis oocytes assessed as inhibition of ATP-induced current response at 30 uM at -40 mV holding potential by two-electrode voltage clamp method relative to ATP alone; method in brief: as §1
Rattus norvegicus = organism: Rattus norvegicus; test: Negative allosteric modulation of rat GABAA rho expressed in Xenopus laevis oocytes assessed as inhibition of GABA-induced current response at 30 uM at -40 mV holding potential by two-electrode voltage clamp method relative to GABA alone; method in brief: as §1
[3] = molecular target: T1, Glycine receptor subunit alpha-1 (Rattus norvegicus) (UniProt P07727); test: Negative allosteric modulation of rat glycine alpha1 expressed in Xenopus laevis oocytes assessed as inhibition of glycine-induced current response at 30 uM at -40 mV holding potential by two-electrode voltage clamp method relative to glycine alone; method in brief: as §1
T1 sequence (whole entry): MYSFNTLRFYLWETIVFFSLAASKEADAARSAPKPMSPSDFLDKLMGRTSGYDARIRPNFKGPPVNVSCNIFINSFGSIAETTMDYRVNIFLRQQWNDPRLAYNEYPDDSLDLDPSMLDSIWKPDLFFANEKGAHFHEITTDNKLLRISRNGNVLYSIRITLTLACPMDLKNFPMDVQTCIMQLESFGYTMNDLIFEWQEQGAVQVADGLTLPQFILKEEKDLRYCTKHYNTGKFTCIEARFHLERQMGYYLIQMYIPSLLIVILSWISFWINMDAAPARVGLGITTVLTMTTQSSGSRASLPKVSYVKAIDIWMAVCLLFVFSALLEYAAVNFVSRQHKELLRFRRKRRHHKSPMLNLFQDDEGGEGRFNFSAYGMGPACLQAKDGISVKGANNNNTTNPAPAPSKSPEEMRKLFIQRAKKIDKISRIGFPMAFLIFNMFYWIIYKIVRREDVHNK

[4] = molecular target: CHRNA1/CHRNB1/CHRNG/CHRND (Rattus norvegicus) (UniProt P25109+P25108+P25110+P18916); test: Negative allosteric modulation of rat alpha1betagammadelta nACHR expressed in Xenopus laevis oocytes assessed as inhibition of acetylcholine-induced current response at 30 uM at -40 mV holding potential by two-electrode voltage clamp method relative to acetylcholine alone; method in brief: as §1
[5] = molecular target: Ionotropic glutamate receptor NMDA 1/2D (Rattus norvegicus) (UniProt P35439+Q62645); test: Negative allosteric modulation of recombinant rat GluN1/GluN2D expressed in Xenopus laevis oocytes assessed as inhibition of glutamate/glycine-induced current response at saturated concentration at -40 mV holding potential by two-electrode voltage clamp method relative to glutamate/glycine
Method in brief: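 Hill fit of the composite concentration-response curve in oocytes, with agonist 100 µM glutamate plus 30 µM glycine. Residual response in saturating compound is either fixed at 0 or fitted. 8-16 oocytes from 2-3 frogs.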

Chain of Glutamate receptor 1 (Rattus norvegicus) (P19490 whole entry): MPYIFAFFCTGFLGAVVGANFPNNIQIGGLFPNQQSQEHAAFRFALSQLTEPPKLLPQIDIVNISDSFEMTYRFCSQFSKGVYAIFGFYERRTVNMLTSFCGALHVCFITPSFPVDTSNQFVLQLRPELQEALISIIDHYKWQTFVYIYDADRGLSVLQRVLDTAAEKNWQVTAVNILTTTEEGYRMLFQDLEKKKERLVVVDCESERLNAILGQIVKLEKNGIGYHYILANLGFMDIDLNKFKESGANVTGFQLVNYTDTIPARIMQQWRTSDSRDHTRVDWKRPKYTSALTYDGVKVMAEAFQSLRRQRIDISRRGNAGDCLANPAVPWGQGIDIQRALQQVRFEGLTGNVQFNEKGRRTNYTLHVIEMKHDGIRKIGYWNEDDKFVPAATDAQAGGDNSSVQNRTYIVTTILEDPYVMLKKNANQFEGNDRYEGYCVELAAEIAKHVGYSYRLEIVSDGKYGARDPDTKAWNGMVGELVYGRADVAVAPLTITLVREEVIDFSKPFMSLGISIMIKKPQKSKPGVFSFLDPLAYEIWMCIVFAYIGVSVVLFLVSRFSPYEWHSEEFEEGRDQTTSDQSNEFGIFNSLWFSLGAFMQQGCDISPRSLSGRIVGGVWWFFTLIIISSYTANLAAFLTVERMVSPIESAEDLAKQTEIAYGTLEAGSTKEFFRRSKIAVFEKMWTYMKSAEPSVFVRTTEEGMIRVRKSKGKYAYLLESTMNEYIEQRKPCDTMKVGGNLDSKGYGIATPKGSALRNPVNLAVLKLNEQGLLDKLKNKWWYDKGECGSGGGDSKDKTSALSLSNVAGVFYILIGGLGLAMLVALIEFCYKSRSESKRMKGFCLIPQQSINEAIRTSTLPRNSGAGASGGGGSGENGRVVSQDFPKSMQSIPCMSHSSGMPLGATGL

In the case of `CCN(CC)C(=O)Oc1ccc(C(=O)Nc2cccc(CCNS(=O)(=O)c3ccccc3)c2)cc1`, the inhibition [1] is reported as 79%, the inhibition [2] is reported as 80% and the inhibition (Rattus norvegicus) is reported as 98%. For the same compound, the inhibition [3] was 30%, the inhibition [4] was 27% and the inhibition [5] was 0%.
